Experimental findings from ChEMBL document CHEMBL1125458, “3-O-alkylascorbic acids as free radical quenchers. 3. Protective effect on coronary occlusion-reperfusion induced arrhythmias in anesthetized rats” (1992) are described below.

For test [1], the system named is Rattus norvegicus. Description: Effect (30 mg/kg, iv) on coronary reperfusion-induced arrhythmias was assessed in anesthetized rats. (Intervals of ventricular tachycardia (VT)+ventricular fibrillation (VF) within 600 s. In kind it is functional, Cardiac ventricle.
For test [2], the species on record is Rattus norvegicus. Description: Inhibition of lipid peroxidation in rat liver microsomes. It counts as functional. Particulars: dose or concentration not given here. Details: concentration or dose not given beside the values. The method in brief:
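Wistar rat liver microsomes (2.0 mg protein) in 83.5 mM KCl, 37.2 mM Tris-HCl pH 7.4 with 1 mM ADP, 10 µM FeCl3, 0.02 mM NADPH; compound added in DMF, tested at 10^-5 M. 37 °C, 20 min. Malondialdehyde measured by thiobarbituric acid method, A532; % inhibition, mean ± SD, n = 3–6.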
(Microsomes from liver hold many membrane-bound enzymes, among them those of drug oxidation.)

Test [3] relates to Rattus norvegicus. Description: Effect (10 mg/kg, iv) on coronary reperfusion-induced arrhythmias was assessed in anesthetized rats.(Intervals of ventricular tachycardia (VT)+ventricular fibrillation (VF) within 600 s. In kind it is functional, Cardiac ventricle.
The species entered for test [4] is Rattus norvegicus. Description: Inhibitory effect on production of active oxygen species by rat peritoneal exudate macrophages. Details: concentration or dose not given beside the values. In kind it is functional. The method in brief: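 Peritoneal exudate macrophages harvested 3 days after ip liquid paraffin (male Wistar rats), >90% viable. Assay: 125 mM sodium phosphate pH 6.5, 0.08 mM EDTA, 1.2 U LDH, 0.32 mM NADH, (2–3) × 10^6 cells, compound in DMF, 1 × 10^-4 M. Started with NADH.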

Test [5] has as its system Rattus norvegicus. Description: Effect (10 mg/kg, iv) on coronary reperfusion-induced arrhythmias was assessed in anesthetized rats.(Intervals of ventricular tachycardia (VT)+ventricular fibrillation (VF) within 600 s. In kind it is functional, Cardiac ventricle.
The species entered for test [6] is Cavia porcellus. Description: Inhibitory activity on atrial contractility in isolated Guinea pig right atrea at 0.3 mg/mL concentration. In kind it is functional, Cardiac atrium. The method, boiled down: (§1)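 Right atria from male Hartley guinea pigs (450–550 g), loaded at 0.5 g, in Tyrode's solution at 37 °C gassed with 95% O2/5% CO2. Equilibrated at least 30 min until rate stable within 5 beats/min; spontaneous rate and contractile force recorded on polygraph after compound addition.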

The species entered for test [7] is Cavia porcellus. Description: Inhibitory activity on atrial rate in isolated Guinea pig right atrea at 0.03 mg/mL concentration. In kind it is functional, Cardiac atrium. The method in brief: as §1
For test [8], the species on record is Cavia porcellus. Description: Inhibitory activity on atrial rate in isolated Guinea pig right atrea at 0.3 mg/mL concentration. In kind it is functional, Cardiac atrium. The method, boiled down: as §1
The species named for test [9] is Cavia porcellus. Description: Inhibitory activity on atrial contractility in isolated Guinea pig right atrea at 0.03 mg/mL concentration p<0.05. In kind it is functional, Cardiac atrium. The method, boiled down: as §1
The species named for test [10] is Cavia porcellus. Description: Inhibitory activity on atrial contractility in isolated Guinea pig right atrea at 0.1 mg/mL concentration p<0.05. In kind it is functional, Cardiac atrium. The method in brief: as §1
Test [11] is filed under the species Cavia porcellus. Description: Inhibitory activity on atrial rate in isolated Guinea pig right atrea at 0.1 mg/mL concentration. In kind it is functional, Cardiac atrium. The method, boiled down:
as §1

`CCOC1=C(O)C(=O)OC1C(O)CO` (stereo not drawn) showed an Arrhythmias times in the test with Rattus norvegicus [1] of 591. In the test filed under Rattus norvegicus [2], this compound showed an inhibition of 2%.
Consider `CCCCCCCCCCCCOC1=C(O)C(=O)OC1C(O)CO` (stereo not drawn), for which the Arrhythmias times with Rattus norvegicus [3] came to 49. In the test listed under Rattus norvegicus [2], this compound displayed an inhibition of 91%. In addition, the Inhibition in the test filed under Rattus norvegicus [4] is on record as 38.7%.
Consider `CCCCCCCCc1ccc(C(=O)COC2=C(O)C(=O)OC2C(O)CO)cc1` (stereo not drawn), for which, in the test with Rattus norvegicus [5], the Arrhythmias times is given as 461. The Inhibition is reported as 45% in the test listed under Cavia porcellus [6]; -0.4% in the test filed under Cavia porcellus [7]; 0.3% in the test listed under Cavia porcellus [8]; 15.8% in the test filed under Cavia porcellus [9]; 33.5% in the test listed under Cavia porcellus [10]; -0.9% in the test listed under Cavia porcellus [11]. The same compound gave an inhibition in the test filed under Rattus norvegicus [2] of 88%.

Usually inhibition stands for how much of the control response was suppressed. One may read the Inhibition as the change of the read-out against control, counted positive when it falls.
